Test results reported in ChEMBL document CHEMBL1140421, “Kynurenamines as neural nitric oxide synthase inhibitors” (J Med Chem, 2005).

How the values were obtained:
[1] = molecular target: Nitric oxide synthase 1 (Rattus norvegicus) (UniProt P29476); assay: Percentage inhibition of rat striatal neural nitric oxide synthase (nNOS) activity at 1 mM by quantifying L-[3H]citrulline production
In short: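 Striatal homogenate was made in pH 7.6 Tris buffer with DTT and protease inhibitors, then spun 1000g for 5 min. Supernatant was incubated with 25 mM Tris, 1 mM DTT, 30 μM H4-biopterin, 10 μM FAD, 0.1 mM CaCl2, 10 μM L-arginine plus 50 nM L-[3H]-arginine, 0.75 mM NADPH and compound at 1 mM final in DMSO, 37 °C, 30 min. L-[3H]-citrulline separated on Dowex-50W and counted. NADPH-free blank subtracted. Three experiments in triplicate.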

[2] = molecular target: Kynurenine 3-monooxygenase (Rattus norvegicus) (UniProt O88867); assay: Percent activity of rat striatal kynurenine 3-hydroxylase (KYN3OH) activity at 1 mM by quantifying 3-hydroxykynurenine production
Kynurenine 3-monooxygenase (Rattus norvegicus), sequence (O88867 whole entry, looked up): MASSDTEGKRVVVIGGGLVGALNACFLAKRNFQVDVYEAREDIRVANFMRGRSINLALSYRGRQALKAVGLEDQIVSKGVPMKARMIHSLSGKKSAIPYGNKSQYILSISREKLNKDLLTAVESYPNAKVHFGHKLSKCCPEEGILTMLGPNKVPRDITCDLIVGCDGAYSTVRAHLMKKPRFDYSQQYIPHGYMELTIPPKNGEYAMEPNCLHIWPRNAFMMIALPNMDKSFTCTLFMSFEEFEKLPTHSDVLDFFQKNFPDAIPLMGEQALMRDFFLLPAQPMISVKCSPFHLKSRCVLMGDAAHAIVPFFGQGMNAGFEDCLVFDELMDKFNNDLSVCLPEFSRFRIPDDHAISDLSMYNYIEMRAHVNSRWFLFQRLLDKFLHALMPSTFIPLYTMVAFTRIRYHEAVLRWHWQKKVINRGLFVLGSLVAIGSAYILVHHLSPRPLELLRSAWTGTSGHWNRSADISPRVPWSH

Nitric oxide synthase 1 (Rattus norvegicus), sequence (P29476 whole entry): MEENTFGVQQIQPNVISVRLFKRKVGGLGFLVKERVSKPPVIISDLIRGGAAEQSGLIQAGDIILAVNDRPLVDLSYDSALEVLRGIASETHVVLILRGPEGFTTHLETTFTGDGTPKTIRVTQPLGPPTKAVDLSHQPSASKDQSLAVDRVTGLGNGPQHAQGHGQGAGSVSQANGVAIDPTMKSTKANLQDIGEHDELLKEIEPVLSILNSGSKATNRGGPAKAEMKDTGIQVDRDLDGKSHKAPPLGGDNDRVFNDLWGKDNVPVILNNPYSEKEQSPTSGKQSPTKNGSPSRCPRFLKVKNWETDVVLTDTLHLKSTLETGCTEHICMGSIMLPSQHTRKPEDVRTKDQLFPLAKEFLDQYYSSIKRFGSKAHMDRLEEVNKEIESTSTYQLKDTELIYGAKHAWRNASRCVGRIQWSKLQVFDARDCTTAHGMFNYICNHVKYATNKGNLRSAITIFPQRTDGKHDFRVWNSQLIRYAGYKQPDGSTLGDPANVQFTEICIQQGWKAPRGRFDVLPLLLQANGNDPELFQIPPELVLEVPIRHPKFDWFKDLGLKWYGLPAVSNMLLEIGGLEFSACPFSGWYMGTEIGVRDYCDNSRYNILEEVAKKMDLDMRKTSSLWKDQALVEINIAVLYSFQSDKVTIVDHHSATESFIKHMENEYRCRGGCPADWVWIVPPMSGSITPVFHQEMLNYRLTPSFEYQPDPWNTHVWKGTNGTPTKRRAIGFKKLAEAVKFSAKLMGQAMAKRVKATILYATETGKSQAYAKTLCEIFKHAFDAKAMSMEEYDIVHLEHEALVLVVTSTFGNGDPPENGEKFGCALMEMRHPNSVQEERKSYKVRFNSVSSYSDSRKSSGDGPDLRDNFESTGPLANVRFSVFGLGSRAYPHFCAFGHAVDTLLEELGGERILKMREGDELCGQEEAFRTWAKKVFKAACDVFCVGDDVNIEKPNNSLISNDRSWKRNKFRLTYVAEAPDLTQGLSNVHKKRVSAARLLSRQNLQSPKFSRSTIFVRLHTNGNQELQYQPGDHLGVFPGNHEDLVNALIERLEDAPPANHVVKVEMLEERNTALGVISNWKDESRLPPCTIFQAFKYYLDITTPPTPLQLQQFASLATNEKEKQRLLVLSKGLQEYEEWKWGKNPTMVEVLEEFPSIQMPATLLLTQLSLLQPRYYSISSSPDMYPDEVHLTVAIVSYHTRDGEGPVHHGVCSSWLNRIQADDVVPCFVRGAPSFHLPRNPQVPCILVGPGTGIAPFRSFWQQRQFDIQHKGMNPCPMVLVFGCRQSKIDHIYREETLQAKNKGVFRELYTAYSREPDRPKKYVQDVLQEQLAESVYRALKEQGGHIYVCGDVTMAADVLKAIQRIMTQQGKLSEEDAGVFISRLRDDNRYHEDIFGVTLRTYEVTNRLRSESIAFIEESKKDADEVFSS

| SMILES | inhibition [1] [%] | % activity [2] [%] |
| --- | --- | --- |
| COc1ccc(N)c(C(=O)CCNC(=O)C2CC2)c1 | 40.4 | 99.9 |
| COc1ccc(N)c(C(=O)CCNC(=O)C2CCC2)c1 | 33.7 | 92.2 |
| COc1ccc(N)c(C(=O)CCNC(=O)C2CCCC2)c1 | 45 | 96.3 |
| Nc1ccc(Cl)cc1C(=O)CCNC(=O)c1ccccc1 | 21.7 | – |
| Nc1ccc(Cl)cc1C(=O)CCNC(=O)C1CC1 | 23.3 | – |
| COc1ccc(N)c(C(=O)CCNC(=O)C2CCCCC2)c1 | 48.2 | 99.6 |

Other lines, results leading:

| inhibition [1] [%] | % activity [2] [%] | SMILES |
| --- | --- | --- |
| 46.5 | 97.2 | COc1ccc(N)c(C(=O)CCNC(=O)c2ccccc2)c1 |
| 31.7 | – | CC(=O)NCCC(=O)c1cc(Cl)ccc1N |
| 39.6 | 97.2 | CCCCC(=O)NCCC(=O)c1cc(OC)ccc1N |
| 42.8 | – | CCCC(=O)NCCC(=O)c1cc(OC)ccc1N |
| 65.4 | 102 | COc1ccc(N)c(C(=O)CCNC(C)=O)c1 |
| 50.9 | 99.4 | CCC(=O)NCCC(=O)c1cc(OC)ccc1N |
